RGS4 block – inhibitors of human RGS4; P49798; HEK293 M3R/RGS4 inducible, Fluo-4 calcium flux; stronger effect = higher value; triggered by carbachol at its EC20; B-score at 10 µM; 0.45% of 310,000 active; AID 463165;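 active = B-score, a plate-corrected calcium signal, over three deviations above library mean, with baseline fluorescence within five deviations of library mean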;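 also: RGS4 expression induced by doxycycline in cells with stable M3 receptor; B-score is computed from the integrated fluorescence ratio over baseline after carbachol; higher B-score means a larger calcium signal and so more RGS4 inhibition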
Target sequence (P49798 whole entry, looked up): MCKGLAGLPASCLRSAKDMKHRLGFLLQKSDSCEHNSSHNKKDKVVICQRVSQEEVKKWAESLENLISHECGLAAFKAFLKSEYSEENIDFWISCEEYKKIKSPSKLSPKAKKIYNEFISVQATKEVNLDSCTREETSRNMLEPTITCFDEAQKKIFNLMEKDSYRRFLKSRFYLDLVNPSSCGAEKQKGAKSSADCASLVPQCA
MrgX1 allo act – allosterically activates human MrgX1 receptor signaling; Q96LB2; MrgX1-HEK293, Fluo-4 calcium flux, FDSS; stronger effect = higher value; B-score at 10 µM; 0.63% of 310,000 active;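 active = plate-corrected calcium response at least 3 library SD above typical, normal starting fluorescence, not activating the receptor alone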;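 also: compound read alongside a low EC10 to EC30 dose of BAM8-22 agonist; peak minus trough fluorescence over baseline measured at the second addition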
Target sequence (Q96LB2 whole entry, looked up): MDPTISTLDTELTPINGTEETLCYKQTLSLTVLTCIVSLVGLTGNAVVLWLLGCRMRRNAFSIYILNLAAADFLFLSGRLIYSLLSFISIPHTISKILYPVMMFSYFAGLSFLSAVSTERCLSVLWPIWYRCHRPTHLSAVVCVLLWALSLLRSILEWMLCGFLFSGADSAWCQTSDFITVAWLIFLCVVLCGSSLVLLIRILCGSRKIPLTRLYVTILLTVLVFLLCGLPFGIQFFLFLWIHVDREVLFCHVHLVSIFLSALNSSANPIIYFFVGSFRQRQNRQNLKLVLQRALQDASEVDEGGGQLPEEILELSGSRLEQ
MrgX1 antag – blocks BAM8-22 activation of human MrgX1 receptor; MRGX1-HEK293 calcium flux, Fluo-4, BAM8-22 antagonism; stronger effect = lower value; B-score at 10 µM; 1.3% of 310,000 active; AID 588676;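 active = calcium-response B-score plate-corrected more than 3 library SD below zero, starting fluorescence within 5 deviations, no agonist response on first addition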;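 also: peak minus trough fluorescence over baseline after final BAM8-22 challenge near maximal dose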
RGS4 pot – RGS4 potentiation or activation. HEK293 M3R/inducible RGS4, carbachol calcium flux Fluo4; stronger effect = lower value. B-score at 10 µM. 0.92% of 310,000 active. AID 463111;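 active = B-score of the integrated calcium signal more than 4 SD below the library mean, with starting fluorescence not abnormally high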;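 also: negative B-score means reduced calcium response which marks RGS4 activation or potentiation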
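Material: M3R-expressing HEK293 line, RGS4 induced by doxycycline | Schedule: Overnight RGS4 induction, 30 min dye load 37 °C, 20 min compound RT | Measured by: Fluo4 fluorescence kinetic imaging of calcium | Read-out: Integrated calcium ratio converted to B score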
MrgX1 ag – activates human MrgX1 receptor signaling. Q96LB2. MrgX1-HEK293 cells, Fluo-4 calcium fluorescence, agonist mode; stronger effect = higher value. B-score at 10 µM. 0.44% of 310,000 active;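 active = calcium response B-score plate-corrected fluorescence ratio at least 3 library SD, with starting fluorescence B-score inside 5 SD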
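Material – MrgX1-expressing HEK293 cells · Input – 15,000 cells seeded per well · Dosing – compound as first of three additions · Times – overnight seeding, then 1 h dark dye loading · Measured by – kinetic Fluo-4 NW fluorescence of intracellular calcium · Read-out – B-scored fluorescence response ratio · Benchmarks – positive and negative control wells on each plate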
RGS4 block valid – RGS4 inhibitor validation | shares compounds with RGS4 block | HEK293 M3R/RGS4, carbachol calcium Fluo-4 fluorescence; carbachol added at its EC20; 0 = buffer wells, 100 = carbachol control | calcium response, % at 10 µM | 65% of 1,700 active | AID 492999;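 active = duplicate-averaged calcium response above the buffer-only control mean plus 5 SD of those controls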;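 also: integrated fluorescence ratio F max minus min over baseline F0; higher response in RGS4-induced cells means RGS4 inhibition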
M3R Ca ctr – checks RGS4 inhibitor effects in non-induced HEK293 M3R cells; shares compounds with RGS4 block; carbachol calcium Fluo-4; submaximal (EC20) carbachol stimulus; buffer wells 0%, carbachol control wells 100%; activity (percent), % at 10 µM; 20% of 1,900 active; call rule not given here;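 also: RGS4 induction absent so cells express M3R without RGS4; higher means more calcium signal and flags a non-specific hit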
M3R basal Ca ctr – signal in non-induced cells without carbachol, RGS4 inhibitor counter-screen; shares compounds with RGS4 block; HEK293 M3R/RGS4 non-induced, Fluo-4 calcium, no carbachol; normalised: buffer wells 0%, carbachol wells 100%; calcium response (agonist-mode artifact), % at 10 µM; 22% of 1,900 active; AID 493001;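 active = duplicate-averaged calcium rise in uninduced cells above buffer wells' mean plus 5 SD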
Numbers without * were called inactive; i = inactive; · = not tested or not shown. A selection: hits, their analogues and other compounds. The true share with any hit is near 3.5%.

SMILES	RGS4 block	MrgX1 allo act	MrgX1 antag	RGS4 pot	MrgX1 ag	RGS4 block valid	M3R Ca ctr	M3R basal Ca ctr
CCCCC1=C([O-])C2N=CC=CC2=[N+](c2ccccn2)C1=O (stereo unspecified)	i	i	i	i	i	·	·	·
COCCCNC(=S)N(CCO)Cc1cc2cc3c(cc2[nH]c1=O)OCO3	i	i	i	i	i	i	i	i
COc1cc(/C=C2/SC(=S)N(Cc3ccccc3)C2=O)ccc1O	6.4*	11*	i	i	i	12%*	i	34%*
O=C(NCCOc1ccccc1)c1ccccc1Cl	i	i	i	i	i	·	·	·
COc1ccc(C(=O)N/N=C/c2sc(N3CCOCC3)nc2-c2ccccc2)cc1OC	i	i	i	i	i	·	·	·
COc1ccc(OC)c(C2CC(c3c(-c4ccccc4)c4cc(Cl)ccc4[nH]c3=O)=NN2S(C)(=O)=O)c1 (stereo unspecified)	i	i	i	i	i	·	49%*	36%*
COc1ccc(C(=O)Nc2cc3c4c(c2)CC(=O)N4CCC3)cc1	i	i	i	i	i	·	·	·
O=C1CC(c2ccc(O)c(O)c2)Oc2c1ccc(O)c2O (stereo unspecified)	·	i	i	·	i	·	·	·
COC(=O)c1ccc(C(=O)OC)c(NC(=S)N2CCN(c3cccc(Cl)c3)CC2)c1	i	i	i	i	i	·	·	·
O=C(COC(=O)/C=C/c1cccs1)Nc1nc(-c2cccc(Br)c2)cs1	i	i	i	i	i	i	i	12%*
Cc1nn(CCCC(=O)NCCc2ccc(Cl)cc2)c(=O)c2nn(-c3ccccc3)c(C)c12	i	i	i	i	i	·	·	·
CCCCN(C(=O)c1c(C)noc1C)c1c(N)n(CCCC)c(=O)[nH]c1=O	i	i	i	i	i	·	·	·
CCCCNc1c(C(=O)OCC)c(C)nc2c1cnn2CC	10*	i	i	i	i	7.5%*	28%*	i
Cc1nc(-c2ccccc2)sc1C(=O)/C=C/c1ccc(Cl)cc1	12*	i	i	i	i	7.5%*	30%*	16%*
N#Cc1c(NC(=O)CSc2ncn[nH]2)sc2c1CCCC2	5.1*	i	i	i	i	8.5%*	i	i
COc1ccc2[nH]cc(CCn3ccc(O)c(C/C=C/c4ccccc4)c3=O)c2c1	7.3*	i	i	i	i	18%*	i	i
CC(C)C(=O)N1CCN(c2ccccc2NC(=O)c2cccc3ccccc23)CC1	i	i	i	i	i	·	·	·
Cc1csc(NC(=O)CN2C(=O)c3ccccc3C2=O)c1C(N)=O	i	i	i	i	i	·	·	·
O=C(Oc1ccc(Cl)c2cccnc12)c1cccc([N+](=O)[O-])c1	4.7*	i	i	i	i	25%*	i	i
Cc1cc(=O)[nH]c(SCC(=O)Nc2nc(-c3ccccc3)cs2)n1	i	i	i	i	i	·	i	i
NC(=O)C(=O)NN=C1C2CC3CC(C2)CC1C3	i	i	i	i	i	·	·	·
O=c1[nH]c2cc3c(cc2cc1CN(Cc1cccs1)Cc1nnnn1Cc1ccco1)OCCO3	7*	i	i	i	i	i	i	i
CC(C)c1nnc(NC(=O)c2sc3ccccc3c2Cl)s1	4.8*	i	i	i	i	i	i	i
CCOc1cccc(-c2c(C(=O)N/N=C/c3ccsc3)nnn2-c2nonc2N)c1	i	i	i	i	i	·	i	i
COc1ccc(Nc2nc(N3CCCC3)nc(N3CCCC3)n2)c(OC)c1	i	i	i	i	i	i	i	i
SMILES	RGS4 block	MrgX1 allo act	MrgX1 antag	RGS4 pot	MrgX1 ag	RGS4 block valid	M3R Ca ctr	M3R basal Ca ctr
O=C(COc1coc(CN2CCc3ccccc3C2)cc1=O)N1CCOCC1	i	i	i	i	i	·	·	·
Cc1ccc(NC(=O)C(C)Sc2nnc(C)n2CC2CCCO2)cc1 (stereo unspecified)	4.7*	·	·	i	·	5.0%*	i	i
CNC(=S)N/N=C(\C)c1ccc(C)c(C)c1	i	i	i	i	i	·	·	·
O=C(Nc1ccc2c(c1)OCCO2)c1cc(-c2ccccn2)nc2ccc(Br)cc12	i	i	i	i	i	·	·	·
CCOC(=O)c1ccc(N=c2sc(C(=O)OC)cc(=O)n2Cc2ccco2)cc1	i	i	i	i	i	i	i	i
Cc1noc(NS(=O)(=O)c2ccc(N/C=C/C(=O)c3ccncc3)cc2)c1C	i	i	i	i	i	i	i	i
O=C(O)COc1ccc(/C=C/C(=O)c2ccc3ccccc3c2)cc1	4.8*	i	i	i	i	i	i	i
CN1C(=O)/C(=C/c2cccc([N+](=O)[O-])c2)C(=O)N1c1ccccc1	36*	i	i	i	i	44%*	37%*	i
CNc1cc(C)c(C#N)c2nc3ccccc3n12	i	i	i	i	i	·	·	·
CCOc1ccc(CNS(=O)(=O)c2cccs2)cc1OCC	i	i	i	i	i	·	·	·
CCC1CCCCN1CCCn1c(=S)[nH]c2ccccc2c1=O (stereo unspecified)	6.9*	i	i	i	i	19%*	i	i
O=C(COC(=O)/C=C/c1cccs1)Nc1nc(-c2ccccc2)cs1	15*	i	i	i	i	50%*	53%*	i
Cc1ccc(S(=O)(=O)N2[C@@H](c3ccccc3)C(C(=O)O)=CC[C@H]2c2cccc(C)c2)cc1	·	i	i	·	i	·	·	·
COc1ccc(N2CCN(Cc3nc(N)nc(Nc4ccc(C)c(Cl)c4)n3)CC2)cc1	i	i	i	i	i	i	i	i
COCCCNC(=S)N(CCCO)Cc1cc2cc3c(cc2[nH]c1=O)OCCO3	i	i	i	i	i	·	i	i
CC1=NN(c2cccc(C(=O)O)c2)C(=O)/C1=C\C=C\c1ccco1	9.8*	i	i	i	i	16%*	34%*	i
CCOc1cccc(-c2c(C(=O)N/N=C/c3ccoc3)nnn2-c2nonc2N)c1	i	i	i	i	i	i	i	i
